Test results: ChEMBL document CHEMBL4028879, “Structure-Activity Relationship Studies of Pyrimido[5,4-b]indoles as Selective Toll-Like Receptor 4 Ligands” (J Med Chem, 2017)
Calls of active or inactive are those of the source. No cut-off for these calls is given here.

Tests used:
Toll-like receptor 4 [1] = biological target: T1, Toll-like receptor 4 (Homo sapiens, UniProt O00206); experiment: Agonist activity at human TLR4 expressed in HEK293 blue cells assessed as induction of NF-kappaB activation-mediated SEAP production after 20 to 24 hrs by colorimetric assay; format: cell-based
T1 sequence (O00206 whole entry): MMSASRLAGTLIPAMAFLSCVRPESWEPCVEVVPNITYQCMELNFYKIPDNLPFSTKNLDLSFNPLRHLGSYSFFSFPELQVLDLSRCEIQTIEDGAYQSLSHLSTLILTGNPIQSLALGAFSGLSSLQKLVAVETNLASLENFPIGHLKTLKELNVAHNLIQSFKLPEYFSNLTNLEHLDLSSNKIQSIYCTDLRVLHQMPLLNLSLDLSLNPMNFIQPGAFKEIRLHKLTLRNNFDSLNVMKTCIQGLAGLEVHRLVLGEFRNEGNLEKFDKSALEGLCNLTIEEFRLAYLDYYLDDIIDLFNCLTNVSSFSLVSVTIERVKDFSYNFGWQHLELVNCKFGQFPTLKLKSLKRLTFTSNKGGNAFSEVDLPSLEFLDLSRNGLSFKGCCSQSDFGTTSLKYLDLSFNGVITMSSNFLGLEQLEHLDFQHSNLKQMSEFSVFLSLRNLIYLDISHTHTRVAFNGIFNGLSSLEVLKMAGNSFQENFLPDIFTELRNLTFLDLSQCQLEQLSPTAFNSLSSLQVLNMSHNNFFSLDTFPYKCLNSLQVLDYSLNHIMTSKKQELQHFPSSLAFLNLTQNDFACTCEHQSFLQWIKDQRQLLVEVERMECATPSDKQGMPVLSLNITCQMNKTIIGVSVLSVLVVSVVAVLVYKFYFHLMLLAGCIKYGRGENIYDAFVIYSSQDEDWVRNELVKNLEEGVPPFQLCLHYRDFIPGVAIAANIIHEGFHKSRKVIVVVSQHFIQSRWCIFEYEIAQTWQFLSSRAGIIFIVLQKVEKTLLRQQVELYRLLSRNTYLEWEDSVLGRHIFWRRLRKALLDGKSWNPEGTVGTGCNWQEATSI
Outline: (§1)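 HEK-Blue cells expressing human or mouse TLR4, 2.5 × 10⁴/well in DMEM with 10% FBS, pyruvate, glutamine and antibiotics. Graded doses from 20 mM DMSO stocks, final DMSO 0.05%. Supernatants harvested after 20–24 h; SEAP read by colorimetric substrate at 630 nm. EC50 taken as the concentration giving 50% of maximal activation. LPS 100 ng/mL served as positive control.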

Toll-like receptor 4 [2] = biological target: T2, Toll-like receptor 4 (Mus musculus, UniProt Q9QUK6); experiment: Agonist activity at mouse TLR4 expressed in HEK293 blue cells assessed as induction of NF-kappaB activation-mediated SEAP production after 20 to 24 hrs by colorimetric assay; format: cell-based; outline: as §1
T2 sequence (Q9QUK6 whole entry): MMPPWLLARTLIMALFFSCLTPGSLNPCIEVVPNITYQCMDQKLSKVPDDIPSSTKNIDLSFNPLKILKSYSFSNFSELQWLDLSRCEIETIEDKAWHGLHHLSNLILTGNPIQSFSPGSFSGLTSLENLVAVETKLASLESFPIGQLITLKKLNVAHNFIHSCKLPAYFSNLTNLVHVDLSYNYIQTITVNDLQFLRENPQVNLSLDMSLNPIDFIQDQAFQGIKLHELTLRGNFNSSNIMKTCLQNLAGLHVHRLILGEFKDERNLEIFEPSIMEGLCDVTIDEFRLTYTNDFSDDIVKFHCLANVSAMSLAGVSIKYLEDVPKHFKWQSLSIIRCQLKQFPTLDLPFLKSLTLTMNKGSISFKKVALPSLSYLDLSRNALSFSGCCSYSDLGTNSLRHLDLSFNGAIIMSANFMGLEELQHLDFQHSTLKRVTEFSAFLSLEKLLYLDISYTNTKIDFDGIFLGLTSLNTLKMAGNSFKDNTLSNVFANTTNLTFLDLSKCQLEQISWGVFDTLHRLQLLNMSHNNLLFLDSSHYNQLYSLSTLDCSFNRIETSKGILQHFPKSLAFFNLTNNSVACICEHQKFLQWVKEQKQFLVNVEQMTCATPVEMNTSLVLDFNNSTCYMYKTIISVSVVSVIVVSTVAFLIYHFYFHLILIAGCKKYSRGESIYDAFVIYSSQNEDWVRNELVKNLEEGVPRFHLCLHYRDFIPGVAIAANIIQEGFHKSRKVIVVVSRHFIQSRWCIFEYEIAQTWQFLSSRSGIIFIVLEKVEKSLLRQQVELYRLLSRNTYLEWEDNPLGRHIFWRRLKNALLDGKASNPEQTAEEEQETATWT

Toll-like receptor 4 [3] = biological target: T1, Toll-like receptor 4; experiment: Agonist activity at human TLR4 expressed in HEK293 blue cells assessed as induction of NF-kappaB activation-mediated SEAP production by measuring AUC after 20 to 24 hrs by colorimetric assay relative to N-cyclohexyl-2-(5-methyl-4-oxo-3-phenyl-4,5-dihydro-3H-pyrimido[5,4-b]indol-2-ylthio)acetamide; format: cell-based
[4] = biological target: T3, Toll-like receptor 4 (Mus musculus) (UniProt Q9QUK6); experiment: Agonist activity at mouse TLR4 expressed in HEK293 blue cells assessed as induction of NF-kappaB activation-mediated SEAP production by measuring AUC after 20 to 24 hrs by colorimetric assay relative to N-cyclohexyl-2-(5-methyl-4-oxo-3-phenyl-4,5-dihydro-3H-pyrimido[5,4-b]indol-2-ylthio)acetamide; format: cell-based
T3 sequence (whole entry): T2 sequence (Q9QUK6 whole entry)

[5] = Cytotoxicity against C57BL/6 mouse primary BMDC assessed as cell viability at 5 uM after 18 hrs by MTT assay relative to control; format: cell-based; conditions: primary BMDC (bone marrow-derived dendritic cells), read-out: Activity
[6] = biological target: T3, Toll-like receptor 4 (Mus musculus); experiment: Agonist activity at TLR4 in C57BL/6 mouse primary BMDC assessed as induction of IL-6 release at 5 uM after 18 hrs by ELISA relative to N-cyclohexyl-2-(5-methyl-4-oxo-3-phenyl-4,5-dihydro-3H-pyrimido[5,4-b]indol-2-ylthio)acetamide
Toll-like receptor 4 [7] = biological target: T1, Toll-like receptor 4; experiment: Agonist activity at TLR4 in human PBMC assessed as induction of IL-8 release at 0.1 to 10 uM after 18 hrs by ELISA
Outline: (§2)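 PBMC isolated from blood-bank buffy coats, 1 × 10⁶/mL, stimulated with graded compound doses for 18 h at 37°C, 5% CO₂. IL-6 and IL-8 in supernatants measured by ELISA. Data are mean ± SEM, representative of three independent experiments. Two-way ANOVA with Dunnett's post hoc test.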

Toll-like receptor 4 [8] = biological target: T1, Toll-like receptor 4; experiment: Agonist activity at TLR4 in human PBMC assessed as induction of IL-6 release at 0.1 to 10 uM after 18 hrs by ELISA; outline: as §2
HepG2 = experiment: Cytotoxicity against human HepG2 cells assessed as reduction in cell viability at 5 uM after 18 hrs by MTT assay; format: cell-based; conditions: hepg2, 18 h
Outline: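 HepG2 cells, 1 × 10⁴/well, exposed overnight (18 h) to 5 μM compound. MTT 0.5 mg/mL then added for six or more hours, followed by lysis and absorbance reading. Mean ± SEM of representative data from three independent experiments.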

[9] = biological target: T3, Toll-like receptor 4 (Mus musculus); experiment: Agonist activity at TLR4 in C57BL/6 mouse primary BMDC assessed as induction of CCL5 release at 0.1 to 10 uM after 18 hrs by ELISA
Outline: (§3)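 BMDC from C57BL/6 mice, 1 × 10⁵ cells/well in RPMI 1640 with 10% FBS and penicillin/streptomycin. Graded doses for 18 h at 37°C, 5% CO₂. IL-6 or CCL5 in supernatants measured by ELISA, detection limit 15 pg/mL. Positive control ultrapure LPS-EB 10 ng/mL. Significance by two-way ANOVA with Dunnett's post hoc test.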

[10] = biological target: T3, Toll-like receptor 4 (Mus musculus); experiment: Agonist activity at TLR4 in C57BL/6 mouse BMDC assessed as induction of IL-6 release at 0.1 to 10 uM after 18 hrs by ELISA; outline: as §3
Mus musculus [11] = experiment: Immunostimulatory activity in wild type C57BL/6 mouse assessed as induction of IL-6 levels in serum at 20 nmol, iv measured at 3 hrs post dose by Luminex beads assay; format: functional, organism-based
Outline: (§4)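 Seven- to nine-week-old wild-type C57BL/6 mice (n = 6) injected iv with 20 nmol/animal in 0.1% DMSO in saline. Sera collected 3 h after injection; IL-6, IP-10 and KC quantified by Luminex bead assay, detection limit 2.56 pg/mL. Kruskal–Wallis test with Dunn's post hoc test.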

Mus musculus [12] = experiment: Immunostimulatory activity in wild type C57BL/6 mouse assessed as induction of keratinocyte chemo-attractant levels in serum at 20 nmol, iv measured at 3 hrs post dose by Luminex beads assay; format: functional, organism-based; outline: as §4
Mus musculus [13] = experiment: Immunostimulatory activity in wild type C57BL/6 mouse assessed as induction of IP-10 levels in serum at 20 nmol, iv measured at 3 hrs post dose by Luminex beads assay; format: functional, organism-based; outline: as §4

EC50 (Toll-like receptor 4 [1]) [nM]	EC50 (Toll-like receptor 4 [2]) [nM]	Activity (Toll-like receptor 4 [3]) [%]	Activity [4] [%]	Activity [6] [%]	Activity (Toll-like receptor 4 [7])	Activity (Toll-like receptor 4 [8])	Activity [9]	Activity [10]	SMILES	viability at 18 h, 5 µM [5] [%]	Activity (HepG2)	Activity (Mus musculus [11])	Activity (Mus musculus [12])	Activity (Mus musculus [13])
920	2010	1300	78	137	Active	Active	Active	Active	Cn1c2ccc(-c3ccc4ccccc4c3)cc2c2nc(SCC(=O)NC3CCCCC3)n(-c3ccccc3)c(=O)c21	84	Non-Toxic	–	–	–
8260	3170	–	–	–	Active	Active	Active	Active	Cn1c2ccccc2c2nc(SCC(=O)NC3CCCCC3)n(-c3ccccc3)c(=O)c21	97 to 106	Non-Toxic	Active	Active	Active
> 10000	8800	46	44	93	–	–	Active	Active	Cn1c2c(c3nc(SCC(=O)NC4CCCCC4)n(-c4ccccc4)c(=O)c31)CCCCC2	95	Non-Toxic	Active	Active	Active
430	820	1560	223	123	Active	Active	Active	Active	Cn1c2ccc(-c3ccccc3)cc2c2nc(SCC(=O)NC3CCCCC3)n(-c3ccccc3)c(=O)c21	93	Non-Toxic	Active	Active	Active
